Laboratory results from PubChem BioAssay.
Calls of active or inactive are those of the source.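 The calls were made as follows, unless noted: active = inhibition above 20% together with a positive visual image hit; inconclusive = visual image hit but inhibition not above 20%; inactive = no visual image hit.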

Assays:
[1] = inhibitors of TNFa-induced NFkB p65 translocation, primary screen, imaging, HUVEC, MLSMR starter and 10KST1 sets (AID 438); details: HUVEC TNFa-induced p65 nuclear translocation; cell count: measured here: nuclei count (cytotoxicity indicator), at 2.08 µM; inhibition: at 2 µM, stronger effect = higher value, 0% TNFa-plus-vehicle, 100% no-TNFa wells;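 also: compound added about 3h40 before a 20 min TNFalpha stimulation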;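 as to inhibition: signal is the nuclear over cytoplasmic p65 intensity ratio per well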
[2] = inhibitors of mutant huntingtin aggregation, primary screen, imaging, exon1htt(103Q)mCFP cells, high-content imaging (AID 483;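 active = visual image review flags a hit and inhibition of aggregation exceeds 20%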;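 also: compound exposure lasted 3 days before fixation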;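 as to nuclei count: percent of the per-plate median nuclei count of sample wells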); details: exon1htt(103Q)mCFP cell line, aggregate imaging, at 2 µM; inhibition of aggregation: stronger effect = higher value; nuclei count: measured here: cell count, toxicity
[3] = inhibitors of E-selectin induction by TNFa, primary screen, imaging, HUVEC, immunofluorescence, MLSMR starter and 10KST1 sets (AID 487;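 active = visually confirmed hit in the image check and inhibition above 20%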;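 as to inhibition: signal is fraction of cell area covered by stained E-selectin grains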;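 as to nuclei count: 100% = median nuclei count of all wells on the same plate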); details: HUVEC TNFalpha-induced E-selectin immunofluorescence imaging, at 2 µM; inhibition: stronger effect = higher value; nuclei count: measured here: cell number, toxicity
[4] = target: Voltage-gated potassium channel subunit beta-2 (Rattus norvegicus) (UniProt P62483); test: KvBeta enzyme negative modulators, primary screen, biochemical, NADPH fluorescence (AID 622;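 active = fluorescence slope higher than the sample average by over 3 SD, cut at about -0.22 in these data, passing the limit was not always enough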;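 also: slope of raw intensity against log time taken from 70 to 1610 s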); details: recombinant KvBeta, 4-cyanobenzaldehyde reduction, at 10 µM, stronger effect = higher value
[5] = target: Voltage-gated potassium channel subunit beta-2 (Rattus norvegicus) (UniProt P62483); test: KvBeta positive modulators, primary screen, biochemical, NADPH fluorescence (AID 623;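 active = NADPH fluorescence slope more negative than the mean of all samples by about 3 SD, 99.7% confidence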;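 also: fluorescence intensity change per second fitted from 20 to 320 s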); details: Recombinant KvBeta, NADPH fluorescence decrease slope, 10 min; at 10 µM; stronger effect = lower value
[6] = target: Muscarinic acetylcholine receptor M4 (Homo sapiens) (UniProt P08173); test: compounds altering M4/GIRK thallium flux, either direction, primary screen, M4 allosteric agonist project, cell-based, HEK293 M4/GIRK, BTC-AM (AID 625;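 active = fluorescence slope after compound addition differing from the mean of all tested samples at 99.7% confidence, mostly higher but some lower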;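 also: thallium influx through GIRK channels coupled to M4 in HEK293 cells with BTC-AM dye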); details: at 10 µM, actives lie on both sides
Summary of the method: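 Material: HEK293 cells with M4 receptor and GIRK channels; Times: cells overnight at 37 °C, BTC-AM loading 1 h, reads 2 min total; Technique: kinetic BTC-AM fluorescence sampled at 1 Hz, 10 s pre-addition baseline; Read-out basis: slope over 15–24 s of trace normalized to starting intensity; Controls: carbachol positive, DMSO negative.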

[7] = inhibitors of Sendai virus-induced IRF3 signaling, primary screen, TLR/RLR signaling modifier project, cell-based, Sendai virus stimulus, luciferase, 10K MLSCN set (AID 602276;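 active = inhibition at or above 50% at 10 µM; inactive = inhibition below 50%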;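 also: firefly luciferase from ISG56 promoter only with Renilla not read in this screen; 0% = Sendai virus plus DMSO and 100% = medium plus DMSO without virus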); details: HEK293 RL24 IRF3 luciferase reporter, at 10 µM, stronger effect = higher value
[8] = inhibitors of poly I:C-induced TLR3 signaling, primary screen, cell-based, poly I:C stimulus, luciferase, 10K MLSCN set (AID 602277;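 active = inhibition of the reporter signal at or above 50%; inactive = inhibition below 50%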); details: HEK293-TLR3 RL24 IRF3 luciferase reporter, at 10 µM, stronger effect = higher value

Sequence of Voltage-gated potassium channel subunit beta-2 (Rattus norvegicus) (P62483 whole entry, looked up): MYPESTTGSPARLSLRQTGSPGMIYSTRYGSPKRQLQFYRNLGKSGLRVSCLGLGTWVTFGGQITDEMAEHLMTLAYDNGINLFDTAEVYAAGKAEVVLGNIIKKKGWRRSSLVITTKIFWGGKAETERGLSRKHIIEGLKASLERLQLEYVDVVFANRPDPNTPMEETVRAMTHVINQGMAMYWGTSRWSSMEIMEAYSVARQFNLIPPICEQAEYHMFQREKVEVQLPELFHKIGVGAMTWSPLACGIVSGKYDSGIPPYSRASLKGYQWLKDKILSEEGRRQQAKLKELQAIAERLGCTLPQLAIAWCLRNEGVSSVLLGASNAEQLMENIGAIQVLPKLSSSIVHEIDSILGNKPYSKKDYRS
Sequence of Muscarinic acetylcholine receptor M4 (Homo sapiens) (P08173 whole entry, looked up): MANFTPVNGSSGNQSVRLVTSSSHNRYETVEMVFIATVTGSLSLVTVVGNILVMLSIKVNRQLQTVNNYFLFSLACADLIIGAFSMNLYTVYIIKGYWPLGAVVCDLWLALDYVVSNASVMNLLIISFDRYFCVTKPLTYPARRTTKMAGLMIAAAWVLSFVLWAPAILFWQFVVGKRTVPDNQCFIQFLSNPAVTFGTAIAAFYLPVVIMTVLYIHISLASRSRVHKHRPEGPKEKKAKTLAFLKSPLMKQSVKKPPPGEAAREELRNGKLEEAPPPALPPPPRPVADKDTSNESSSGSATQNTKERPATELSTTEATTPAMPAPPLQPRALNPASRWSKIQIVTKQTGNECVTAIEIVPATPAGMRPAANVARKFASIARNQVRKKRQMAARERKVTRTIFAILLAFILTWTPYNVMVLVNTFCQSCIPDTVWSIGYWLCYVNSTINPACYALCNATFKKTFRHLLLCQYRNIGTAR

SMILES	cell count [1]	inhibition [1]	inhibition of aggregation [2]	nuclei count [2]	inhibition [3]	nuclei count [3]	fluorescence slope [4]	NADPH fluorescence slope [5]	fluorescence slope [6]	inhibition [7]	inhibition [8]
Cn1c(=O)n(C)c2cc(CNc3ccc(N4CCOCC4)c(C(=O)O)c3)ccc21	350	-0.2% (inactive)	3% (inactive)	107%	-9.8% (inactive)	110%	-0.423 (inactive)	0.00012 (inactive)	0.00799 (inactive)	13.1% (inactive)	5.3% (inactive)
COC(=O)c1ccccc1NC(=O)c1noc2c1CC(C(C)(C)C)CC2 (centres undefined)	216	4.9% (inactive)	0.9% (inactive)	104%	-31.4% (inactive)	116%	-0.559 (inactive)	-3.2e-05 (inactive)	0.00974 (inactive)	8.65% (inactive)	4.53% (inactive)
O=C(NCCO)c1scc2c1OCCO2	572	-12.8% (inactive)	7.6% (inactive)	97.2%	-15.2% (inactive)	104%	-0.327 (inactive)	6.5e-05 (inactive)	0.00603 (inactive)	16.6% (inactive)	19.5% (inactive)
CCOC(=O)N1CCN(S(=O)(=O)c2cc(Cl)c(OC)cc2Cl)CC1	364	-9.8% (inactive)	-8.2% (inactive)	100%	-101% (inactive)	112%	-0.509 (inactive)	4.3e-05 (inactive)	0.00536 (inactive)	-2.67% (inactive)	1.26% (inactive)
N#Cc1c(N)nc(SCc2ccncc2)c(C#N)c1-c1cccs1	321	10.9% (inactive)	-2.2% (inactive)	32.8%	13.8% (inactive)	107%	-0.529 (inactive)	-2.3e-05 (inactive)	0.0051 (inactive)	26.1% (inactive)	25.1% (inactive)
N#CCCn1cnc2ccccc21	332	5.6% (inactive)	22.8% (inactive)	99.2%	63.2% (active)	132%	-0.564 (inactive)	-2.5e-05 (inactive)	0.0098 (inactive)	-0.285% (inactive)	3.23% (inactive)
Cc1nc(C)c(C(=O)Nc2ccc(Oc3ccccc3)cc2)o1	405	0.6% (inactive)	-26.8% (inactive)	105%	-128% (inactive)	119%	-0.306 (inactive)	-2.3e-05 (inactive)	0.00832 (inactive)	-20.2% (inactive)	-128% (inactive)
CCOc1cc(C2C(C(=O)c3ccccc3)=C(C(=O)OC)Nc3nnnn32)ccc1O (centres undefined)	351	-7.9% (inactive)	0% (inactive)	110%	-69.2% (inactive)	157%	-0.52 (inactive)	-3.5e-05 (inactive)	0.00584 (inactive)	0.723% (inactive)	11.1% (inactive)
Cc1cc(OC(=O)N2CCOCC2)cc(C)c1Cl	309	-12.3% (inactive)	-22.3% (inactive)	114%	-50% (inactive)	130%	-0.444 (inactive)	5.1e-05 (inactive)	0.00877 (inactive)	-13.8% (inactive)	99.2% (active)
CCCCNC(=O)Nc1ccnn1C1CCCCC1	909	-7.5% (inactive)	-8.6% (inactive)	100%	-34.1% (inactive)	105%	-0.56 (inactive)	-1.6e-05 (inactive)	0.0186 (active)	17% (inactive)	18.1% (inactive)
Nc1nc(CN2CCOCC2)cs1	650	-4.8% (inactive)	7.7% (inactive)	104%	14.6% (inactive)	113%	-0.577 (inactive)	-2.3e-05 (inactive)	0.00598 (inactive)	15.2% (inactive)	14.7% (inactive)
CCOC(=O)C(CC)Sc1ncnc2nc[nH]c12 (centres undefined)	351	1.9% (inactive)	-18.9% (inactive)	98.7%	-46% (inactive)	123%	-0.555 (inactive)	-2.8e-05 (inactive)	0.00496 (inactive)	3.43% (inactive)	5.34% (inactive)
CCN(CC)c1ccc(NC(=O)c2[nH]c(C)c(C(C)=O)c2C)c(C)c1	911	7.1% (inactive)	8.4% (inactive)	109%	-105% (inactive)	136%	-0.555 (inactive)	-3.3e-05 (inactive)	0.00732 (inactive)	2.56% (inactive)	-8.53% (inactive)
CCn1cc(/C=C(/C#N)S(=O)(=O)c2ccccc2)cn1	593	-10.9% (inactive)	7% (inactive)	75%	-61.5% (inactive)	99.9%	-0.488 (inactive)	-9.1e-05 (inactive)	0.00519 (inactive)	-4.56% (inactive)	-9.84% (inactive)
